Calls of active or inactive are those of the source. No cut-off for these calls is given here.
Experiments:
[1] = tested on: HCT-116; assay: Antiproliferative activity against human HCT116 cells harboring KRAS G13D mutant assessed as inhibition of cell viability after 96 hrs by Celltiter-Glo assay; assay type: functional, cell-based; conditions: HCT-116, 96 h
[2] = Prodrug release in human HCT-116 cells assessed as increase in intracellular NO level at 100 uM measured after 2 hr by DAF-FM DA reagent based laser confocal scanning microscopy; conditions: hct-116, 2 h
[3] = tested on: A549; assay: Antiproliferative activity against human A549 cells harboring KRAS G12S mutant assessed as inhibition of cell viability after 96 hrs by Celltiter-Glo assay; assay type: functional, cell-based; conditions: A549, 96 h
[4] = tested on: HL-60; assay: Antiproliferative activity against human HL60 cells harboring NRAS […] mutant assessed as inhibition of cell viability after 96 hrs by Celltiter-Glo assay; assay type: functional, cell-based; conditions: HL-60, 96 h
[5] = Antiproliferative activity against human A375 cells harboring BRAF V600E mutant assessed as inhibition of cell viability after 96 hrs by Celltiter-Glo assay; assay type: functional, cell-based, A375/R; conditions: A-375, 96 h
[6] = tested on: MDA-MB-231; assay: Antiproliferative activity against human MDA-MB-231 cells harboring KRAS G13D/BRAF G464V mutant assessed as inhibition of cell viability after 96 hrs by Celltiter-Glo assay; assay type: functional, cell-based; conditions: MDA-MB-231, 96 h
[7] = tested on: L02; assay: Cytotoxicity against human HL7702 cells assessed as reduction in cell viability after 96 hrs by Celltiter-Glo assay; assay type: cell-based; conditions: L02, 96 h
How it was run: (§1)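 Cells kept at 37 °C in humidified 5% CO2 with 10% FBS; Vero in DMEM, HL7702 in RPMI-1640. Compounds added to plated cells and incubated 96 h at 37 °C. Viability read by CellTiter-Glo reagent added directly to the wells. IC50 fitted from the readings.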

[8] = tested on: Vero; assay: Cytotoxicity against African green monkey Vero cells assessed as reduction in cell viability after 96 hrs by Celltiter-Glo assay; assay type: cell-based; conditions: Chlorocebus sabaeus; how it was run: as §1
[9] = tested on: MDA-MB-231; assay: Induction of apoptosis in human MDA-MB-231 cells assessed as necrotic cells at 10 uM incubated for 24 hrs by AnnexinV-FITC and propidium iodide staining based flow cytometry (reference value: 1.084%); assay type: functional
[10] = tested on: MDA-MB-231; assay: Induction of apoptosis in human MDA-MB-231 cells assessed as early apoptotic cells at 10 uM incubated for 24 hrs by AnnexinV-FITC and propidium iodide staining based flow cytometry (reference value: 4.4%); assay type: functional
[11] = tested on: MDA-MB-231; assay: Induction of apoptosis in human MDA-MB-231 cells assessed as viable cells at 10 uM incubated for 24 hrs by AnnexinV-FITC and propidium iodide staining based flow cytometry (reference value: 90.962%); assay type: functional; conditions: read-out: Activity
[12] = tested on: MDA-MB-231; assay: Induction of apoptosis in human MDA-MB-231 cells assessed as late apoptotic cells at 10 uM incubated for 24 hrs by AnnexinV-FITC and propidium iodide staining based flow cytometry (reference value: 3.54%); assay type: functional
[13] = tested on: MDA-MB-231; assay: Induction of apoptosis in human MDA-MB-231 cells assessed as viable cells at 1 uM incubated for 24 hrs by AnnexinV-FITC and propidium iodide staining based flow cytometry (reference value: 90.962%); assay type: functional; conditions: read-out: Activity
[14] = molecular target: T1, Dual specificity mitogen-activated protein kinase kinase; MEK1/2 (Homo sapiens) (UniProt P36507+Q02750); assay: Inhibition of MEK in human MDA-MB-231 cells assessed as reduction in ERK phosphorylation incubated for 2 hrs by Western blot analysis; assay type: cell-based; conditions: dose 0.1-10 µM
T1 sequence (P36507 whole entry, looked up): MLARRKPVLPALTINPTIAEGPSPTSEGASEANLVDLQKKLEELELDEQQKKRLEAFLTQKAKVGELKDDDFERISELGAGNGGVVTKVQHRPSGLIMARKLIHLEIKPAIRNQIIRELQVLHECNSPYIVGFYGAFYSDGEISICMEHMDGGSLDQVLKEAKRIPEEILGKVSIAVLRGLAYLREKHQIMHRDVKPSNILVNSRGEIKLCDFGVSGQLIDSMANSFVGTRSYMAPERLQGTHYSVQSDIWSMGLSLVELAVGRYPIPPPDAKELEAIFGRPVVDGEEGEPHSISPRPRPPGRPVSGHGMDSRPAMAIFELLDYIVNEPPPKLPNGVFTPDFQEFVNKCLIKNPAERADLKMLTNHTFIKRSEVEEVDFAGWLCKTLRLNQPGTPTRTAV
T1 sequence (Q02750 whole entry, looked up): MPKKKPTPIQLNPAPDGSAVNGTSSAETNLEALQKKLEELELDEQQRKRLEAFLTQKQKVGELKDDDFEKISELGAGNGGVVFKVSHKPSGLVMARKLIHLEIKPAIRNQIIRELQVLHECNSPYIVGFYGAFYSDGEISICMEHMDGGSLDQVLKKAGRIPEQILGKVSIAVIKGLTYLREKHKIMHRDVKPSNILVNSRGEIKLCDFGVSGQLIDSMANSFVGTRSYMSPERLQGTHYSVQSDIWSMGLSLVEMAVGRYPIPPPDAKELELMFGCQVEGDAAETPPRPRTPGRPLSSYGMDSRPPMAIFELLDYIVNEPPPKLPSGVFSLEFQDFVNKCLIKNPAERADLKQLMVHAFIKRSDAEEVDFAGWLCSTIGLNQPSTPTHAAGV

[15] = molecular target: T1, Dual specificity mitogen-activated protein kinase kinase; MEK1/2 (Homo sapiens); assay: Inhibition of MEK in human MDA-MB-231 cells assessed as reduction in MEK phosphorylation at 1 uM incubated for <=1 hr by Western blot analysis; assay type: cell-based; conditions: time hrs <=1
How it was run: (§2)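 MDA-MB-231 in RPMI-1640 with 10% FBS. Dose series at 1, 3 and 10 µM for 2 h or 24 h; time course at 1 µM or 10 µM over several time points. RIPA lysates with protease/phosphatase inhibitors, equal protein on 4-20% SDS-PAGE, PVDF transfer, 5% milk block. Probed overnight at 4 °C for pMEK, MEK, pERK and ERK, then HRP secondary.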

[16] = tested on: MDA-MB-231; assay: Induction of apoptosis in human MDA-MB-231 cells assessed as early apoptotic cells at 1 uM incubated for 24 hrs by AnnexinV-FITC and propidium iodide staining based flow cytometry (reference value: 4.4%); assay type: functional
[17] = molecular target: T1, Dual specificity mitogen-activated protein kinase kinase; MEK1/2 (Homo sapiens); assay: Inhibition of MEK in human MDA-MB-231 cells assessed as reduction in ERK phosphorylation at 1 uM by Western blot analysis; assay type: cell-based; conditions: time 1-6 hrs, TDE = time-dependent effect; how it was run: as §2
[18] = molecular target: T1, Dual specificity mitogen-activated protein kinase kinase; MEK1/2 (Homo sapiens); assay: Inhibition of MEK in human MDA-MB-231 cells assessed as reduction in MEK phosphorylation at 1 to 10 uM incubated for 2 hrs by Western blot analysis; assay type: cell-based; conditions: dose 1-10 µM; how it was run: as §2
[19] = molecular target: T1, Dual specificity mitogen-activated protein kinase kinase; MEK1/2 (Homo sapiens); assay: Inhibition of MEK in human MDA-MB-231 cells assessed as reduction in ERK phosphorylation at 1 to 10 uM incubated for 2 hrs by Western blot analysis; assay type: cell-based; conditions: dose 1-10 µM; how it was run: as §2
[20] = molecular target: T1, Dual specificity mitogen-activated protein kinase kinase; MEK1/2 (Homo sapiens); assay: Inhibition of MEK in human MDA-MB-231 cells assessed as reduction in ERK phosphorylation at 1 uM incubated for <=1 hr by Western blot analysis; assay type: cell-based; conditions: time hrs <=1; how it was run: as §2
[21] = molecular target: T1, Dual specificity mitogen-activated protein kinase kinase; MEK1/2 (Homo sapiens); assay: Inhibition of MEK in human MDA-MB-231 cells assessed as reduction in MEK phosphorylation at 1 uM by Western blot analysis; assay type: cell-based; conditions: time 1-6 hrs, TDE = time-dependent effect; how it was run: as §2
[22] = molecular target: T1, Dual specificity mitogen-activated protein kinase kinase; MEK1/2 (Homo sapiens); assay: Inhibition of MEK in human MDA-MB-231 cells assessed as reduction in MEK phosphorylation incubated for 2 hrs by Western blot analysis; assay type: cell-based; conditions: dose 0.1-10 µM
[23] = tested on: MDA-MB-231; assay: Induction of apoptosis in human MDA-MB-231 cells assessed as necrotic cells at 1 uM incubated for 24 hrs by AnnexinV-FITC and propidium iodide staining based flow cytometry (reference value: 1.084%); assay type: functional
[24] = tested on: MDA-MB-231; assay: Induction of apoptosis in human MDA-MB-231 cells assessed as late apoptotic cells at 1 uM incubated for 24 hrs by AnnexinV-FITC and propidium iodide staining based flow cytometry (reference value: 3.54%); assay type: functional

Cc1c(Cc2cccc(NS(=O)(=O)NCCC#N)c2F)c(=O)oc2cc(OCCO)ccc12
IC50 [1]: 15400 nM
Drug metabolism [2]: Metabolite_Notdetected
IC50 [3]: > 5000 nM
IC50 [4]: 390 nM
IC50 [5]: 650 nM
IC50 [6]: 5490 nM

Cc1c(Cc2cccc(NS(=O)(=O)NCC(F)(F)F)c2F)c(=O)oc2cc(OCCOc3no[n+]([O-])c3S(=O)(=O)c3ccccc3)ccc12
IC50 [1]: 610 nM
Drug metabolism [2]: Metabolite_Detected
IC50 [3]: 2510 nM
IC50 [4]: 270 nM
IC50 [5]: 500 nM
IC50 [6]: 130 nM

CNS(=O)(=O)Nc1cccc(Cc2c(C)c3ccc(OCCCCOc4no[n+]([O-])c4S(=O)(=O)c4ccccc4)cc3oc2=O)c1F
IC50 [1]: 2780 nM
IC50 [7]: 1930 nM
IC50 [8]: 2980 nM
Drug metabolism [2]: Metabolite_Detected
IC50 [3]: 3490 nM
IC50 [6]: 200 nM

CCOC(=O)N1CCN(/[N+]([O-])=N/Oc2ccc([N+](=O)[O-])cc2[N+](=O)[O-])CC1
Activity [9]: 2.444%
IC50 [1]: 500 nM
IC50 [7]: 1990 nM
IC50 [8]: 1160 nM
Activity [10]: 27.1%
Drug metabolism [2]: Metabolite_Detected
IC50 [3]: 690 nM
IC50 [4]: 530 nM
IC50 [5]: 1990 nM
viability at 10 µM [11]: 51.2%
IC50 [6]: 2900 nM
Activity [12]: 19.2%

CNS(=O)(=O)Nc1cccc(Cc2c(C)c3ccc(OCCCCO)cc3oc2=O)c1F
IC50 [1]: 7350 nM
Drug metabolism [2]: Metabolite_Notdetected
IC50 [3]: > 5000 nM
IC50 [6]: 3200 nM

CCNS(=O)(=O)Nc1cccc(Cc2c(C)c3ccc(OCCO)cc3oc2=O)c1F
IC50 [1]: 5790 nM
Drug metabolism [2]: Metabolite_Notdetected
IC50 [3]: > 5000 nM
IC50 [4]: 150 nM
IC50 [5]: 200 nM
IC50 [6]: 2480 nM

Cc1c(Cc2cccc(NS(=O)(=O)NC(C)C)c2F)c(=O)oc2cc(OCCO)ccc12
IC50 [1]: 5090 nM
Drug metabolism [2]: Metabolite_Notdetected
IC50 [3]: > 5000 nM
IC50 [4]: 140 nM
IC50 [5]: 150 nM
IC50 [6]: 2380 nM

CNS(=O)(=O)Nc1cccc(Cc2c(C)c3ccc(OCCCOc4no[n+]([O-])c4S(=O)(=O)c4ccccc4)cc3oc2=O)c1F
Activity [9]: 14.729%
viability at 1 µM [13]: 61.2%
inhibition [14]: Dose-dependent effect
IC50 [1]: 640 nM
IC50 [7]: 5620 nM
inhibition [15]: Active
Activity [16]: 22.6%
IC50 [8]: 21100 nM
Activity [10]: 24.7%
inhibition [17]: Tde
inhibition [18]: Active
inhibition [19]: Active
Drug metabolism [2]: Metabolite_Detected
inhibition [20]: Active
IC50 [3]: 1350 nM
inhibition [21]: Tde
inhibition [22]: Dose-dependent effect
Activity [23]: 8.443%
Activity [24]: 7.65%
viability at 10 µM [11]: 53.7%
IC50 [6]: 34 nM
Activity [12]: 6.87%

CONS(=O)(=O)Nc1cccc(Cc2c(C)c3ccc(OCCO)cc3oc2=O)c1F
Drug metabolism [2]: Metabolite_Notdetected

Cc1c(Cc2cccc(NS(=O)(=O)NC(C)C)c2F)c(=O)oc2cc(OCCOc3no[n+]([O-])c3S(=O)(=O)c3ccccc3)ccc12
IC50 [1]: 1230 nM
Drug metabolism [2]: Metabolite_Detected
IC50 [3]: 2990 nM
IC50 [4]: 550 nM
IC50 [5]: 970 nM
IC50 [6]: 860 nM

— ChEMBL document CHEMBL4680253, “Hybrids of MEK inhibitor and NO donor as multitarget antitumor drugs” (Eur J Med Chem, 2020)
